The list is not random: actives were taken first. Their share in the collection is about 2.7%.
Yeast life ext = extends the lifespan of yeast; S. cerevisiae growth with nicotinamide, OD615; deaD strain in restrictive glucose medium; inhibition of the nicotinamide effect, % at 10 µM; 130,000 tested, 0.68% active;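 active means inhibition above a set limit, placed 3 SD over the median of all compounds, cut at about 26% in these data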;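 further: 0% = nicotinamide-treated wells and 100% = cells grown without nicotinamide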
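assay system = DeaD-strain S. cerevisiae | measured by = absorbance at 615 nm | probe or stimulus = nicotinamide 1.5 mM | buffer or medium = CSMM-D glucose medium, restrictive | times = 48 h at 30 °C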
SDO1 yeast rescue = restores growth of sdo1-depleted yeast. S. cerevisiae sdo1-depleted JHY4D growth rescue, OD600 30 h; stronger effect = higher value; pdr5 snq2 efflux-pump mutant strain. z-score at 10 µM. 140,000 tested, 0.21% active;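 active means z-score above 3 at both the 24 hr and the 30 hr optical density reads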;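 further: z-score against mean and SD of all compound wells on the same plate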
RAM network inh = inhibitors of the yeast RAM network | S. cerevisiae dse1pr::URA3 reporter, 5-FOA growth OD615, 2 d; analog-sensitive cbk1-as2 kinase mutant strain | 190,000 tested, 1.8% active | inhibition, % at 50 µM;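 active means inhibition above a set limit, 3 SD over mean compound inhibition, cut at about 8.4% in these data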;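 further: 0% = DMSO-only wells with no growth and 100% = 10 µM 1-NA-PP1 full growth; inhibition rescues growth on 5-FOA so higher OD means more RAM inhibition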
Yeast growth inh = chemicals that inhibit yeast BB579 growth in restrictive medium (lifespan-shortening candidates) | 140,000 tested, 0.51% active | S. cerevisiae BB579 growth, OD615, 48 h | inhibition, % at 10 µM;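 active means inhibition above a set limit, 3 SD over the mean compound inhibition, cut at about 44% in these data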
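Assay system – yeast BB579 (DeaD) · Dosing – single compound dose of 10 µM, 0.25% DMSO final · Detection – OD615 turbidity measurement · Buffer or medium – CSMM-D restrictive synthetic medium containing dextrose (glucose) · Benchmarks – positive control amphotericin B 10 µg/mL · Incubation – 48 h exposure, 30 °C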
The depositor's hits bear a star; · = no result given; [ ] = remark or other dose.

SMILES	Yeast life ext	SDO1 yeast rescue	RAM network inh	Yeast growth inh
COCCOC(=O)c1c(C)oc2ccc(OC(=O)c3ccc4c(c3)OCO4)cc12	-12	0.02	10*	-37
CN(C)c1cccc(C(=O)OCC(=O)Nc2ccccc2-c2ccccc2)c1	-2	0.11	2	-50
CCCOC(=O)c1ccc(Oc2cn[nH]c2-c2ccc(OC)cc2O)cc1	-7	-1.8	5	69*
O=[N+]([O-])c1ccccc1N/N=C\c1ccccc1Cl	-2	0.32	1	-46
O=C(O)c1ccc(NC(=S)Nc2ccccc2)cc1	37*	-0.21	4	17
CC(=O)Nc1ccc(C(=O)CSc2nnc(-c3ccc(O)cc3)n2CC2CCCO2)cc1 (stereo not given)	64*	-0.26	1	-23
NC1=NC(=Nc2ccc(Cl)cc2)c2ccccc21	-3	-0.35	1	5
CCOc1ccc2nc(-c3ccc(OC)c(OC)c3)cc(C(=O)O)c2c1	51*	3	7	-12
COc1cccc(CC(NC(C)=O)C(=O)NC2CCN(S(=O)(=O)c3ccc(C)cc3)CC2)c1OC (stereo not given)	·	·	0	·
O=C(CSc1nnc(Nc2ccccc2F)s1)Nc1cccc(S(=O)(=O)N2CCCCC2)c1	1	-0.22	10*	-26
COC(=O)c1c(NC(=O)CN2CCCc3ccccc32)sc(C)c1C	-2	-0.28	3	-21
COc1ccc(-c2cc(C(F)(F)F)nc(SCCC(=O)N3CCCC3)n2)cc1	·	-0.75	8.8*	-30
CN(C)CCCn1c(SCC(=O)N2c3ccccc3Sc3ccccc32)nc2ccccc2c1=O	-4	-2.1	1	-17
CCOC(=O)C1=C(C)Nc2sc(C(=O)c3ccc(OC)cc3)c(N)c2C1c1ccc(C(=O)OC)cc1 (stereo not given)	7	-0.81	4	-20
COCCn1c(SCC(=O)Nc2sc(C)c(C)c2C#N)nnc1-c1ccc(OC)cc1	-15	-1.1	-1	-21
CCOC(=O)COc1ccccc1/C=C\[N+](=O)[O-]	44*	-0.9	-1	35
Cc1sc(-n2c(C)ccc2C)c(C#N)c1C	-11	-0.65	3	-49
O=C1/C(=C\c2ccc(Br)o2)SC(=Nc2ccccc2)N1c1ccccc1	8	0.2	11*	-64
Cc1cc(C(=O)COC(=O)c2ccc[nH]c2=O)c(C)n1-c1ccccc1	22	1	-1	59*
Cc1cc(Cl)ccc1N=C1N=C(N)c2ccccc21	-4	0.55	8.9*	-26
Cc1ccc2[nH]c3c(c2c1)CCc1cn[nH]c1-3	-19	-3.2	-1	92*
O=C(Nc1nc(-c2ccccn2)cs1)C1COc2ccccc2O1 (stereo not given)	-6	-3.4	0	93*
Cc1ccc(S(=O)(=O)NCC(c2ccco2)N2CCOCC2)cc1 (stereo not given)	3	0.93	0	-16
O=C(/C=C\c1cccs1)c1c(O)ccc2ccc(=O)oc12	27*	-1.4	3	-31
c1ccc(N2CCN(c3nnnn3-c3ccccc3)CC2)cc1	-13	-0.19	2	-54
SMILES	Yeast life ext	SDO1 yeast rescue	RAM network inh	Yeast growth inh
Cc1c(-c2ccncc2)oc2ccc(Br)cc2c1=O	·	·	1	·
CCOc1ccc(-n2c(SCC(=O)c3c(N)n(C)c(=O)n(C)c3=O)nnc2-c2cccnc2)cc1	6	0.58	9.1*	-39
COc1ccccc1-c1c(C)oc2cc(OC(=O)c3ccco3)ccc2c1=O	32*	-0.24	2	-21
C/C=C/Cn1c(N2CCCCCC2)nc2c1c(=O)[nH]c(=O)n2C	137*	-0.04	0	6
CCc1ccccc1NC(=O)/C(C#N)=C\c1ccc(Sc2ccccc2)o1	-4	-0.26	4	-3
CC(=O)O/N=C1\C(=O)N(Cc2ccc(C)cc2)c2ccccc21	·	·	-2	·
Cc1cccc(/C=N\Nc2cn[nH]c(=O)c2Cl)c1	-23	-0.37	9.8*	-48
COc1ccc2cc(C(=O)C3CCCN(C(=O)/C=C/c4ccccn4)C3)ccc2c1 (stereo not given)	·	·	1	·
OC(CN1c2ccccc2Sc2ccccc21)Cn1nnc2ccccc21 (stereo not given)	-10	-0.79	7	-51
Cc1sc2ncnc(SCC(=O)Nc3nc(-c4ccc(F)c(F)c4)cs3)c2c1C	·	·	5	·
CCCOC(=O)c1cccc(NC(=O)COc2ccc([N+](=O)[O-])cc2)c1	-3	0.02	10*	-8
C[C@@H](C(=O)NCc1ccccc1)[C@H]1C[C@]1(C)[C@H](NC(=O)OCc1ccccc1)c1ccccc1	3	-0.62	9.5*	-16
COC(=O)CC1C(=O)NCCN1C(=S)NC(=O)c1sc2ccccc2c1Cl (stereo not given)	·	·	-1	·
COc1ccc(NC(=O)CCSc2ccc(C)cc2)cc1S(=O)(=O)Nc1ccccc1Cl	-3	-0.68	8.8*	12
COc1ccc(CC(=O)NC(=S)Nc2ccc(S(N)(=O)=O)cc2)cc1	2	0.45	1	-28
CCc1ccc(OCC(=O)NC(NC(=S)Nc2ccc(Cl)cc2)C(Cl)(Cl)Cl)cc1 (stereo not given)	7	-1.1	9.5*	-20
O=C(Nc1cccc(F)c1)c1ccc(Cn2cc([N+](=O)[O-])cn2)o1	·	·	1	·
Cc1ccc(N=C2NC(=O)/C(=C/c3cn(C)c4ccccc34)S2)cc1C	1	0.56	8	-26
Cc1ccc(Oc2cc(NC(=O)CCCn3nc([N+](=O)[O-])c(Cl)c3C)cc([N+](=O)[O-])c2)cc1	-1	-0.04	3	-62
CCOc1ccc(/C=C/C(=O)c2ccc(-c3ccccc3)cc2)cc1	3	0.27	8.9*	-44
COC(=O)c1cc(=O)n(-c2ccc(F)cc2)c(=Nc2ccc(F)cc2)s1	29*	-2	0	-32
O=C(COC(=O)c1ccccc1)NCc1ccco1	-12	-0.5	1	-7
CCCSc1nc(C)cc(=O)[nH]1	-4	0.31	1	-20
Cc1cc([N+](=O)[O-])nn1CCCC(=O)Nc1cc(Oc2ccccc2)cc([N+](=O)[O-])c1	-1	-0.85	10*	-52
CCOC(=O)c1cc2ccc3ccccc3c2s1	·	-0.74	1	-38
SMILES	Yeast life ext	SDO1 yeast rescue	RAM network inh	Yeast growth inh
COc1ccc(-n2c(CNC(=O)COc3ccc(Cl)cc3Cl)n[nH]c2=S)cc1	·	·	3	·
COc1cc(C(=O)NCCCNc2nc3cc(C)c(C)cc3cc2C#N)cc(OC)c1OC	·	·	1	·
COc1cccc(-c2nc(C(N)=O)c3[nH]c(=O)n(-c4cccc(Cl)c4)c3n2)c1OC	-1	-0.15	11*	-33
CCOc1cc(/C=C2\CCCC(C(=O)C(F)(F)F)=C2O)ccc1O	-2	-1.4	9.1*	-48
COC(=O)c1cc(=O)n(CCc2ccccc2F)c(=Nc2ccc(F)c(Cl)c2)s1	6	-0.31	10*	-22
CC12CCC(C(=O)N3CCCCC3)(CC1=O)C2(C)C (stereo not given)	-16	-0.13	0	3
O=C(CSc1cn(Cc2cccc(F)c2)c2ccccc12)NCc1ccc(F)cc1	6	-0.54	9.9*	-16
COc1cccc(C(=O)Nc2cccc3c2ccc2cccn23)c1	·	·	2	·
